Results taken from ChEMBL document CHEMBL1821679, “Targeting the heat shock protein 90 dimer with dimeric inhibitors” (J Med Chem, 2011).
Active and inactive are the calls of the source. The calls are words filed in the database; no cut-off is given here.

What was measured:
[1] = target: T1, Heat shock protein HSP90 (Homo sapiens) (UniProt P07900+P08238); assay: Inhibition of Hsp90 in human MCF7 cells assessed as induction of Her2 degradation at 0.5 fold IC50 after 24 hrs by Western blot method; type: cell-based
Procedure, shortened: (§1)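 MCF-7 cells treated 24 h with compound in DMSO (1% final); geldanamycin 500 nM served as positive control and DMSO as vehicle control. Cells harvested in cold PBS and lysed 1 h on ice in RIPA with 1 mM PMSF, 2 mM orthovanadate and protease inhibitors. Lysates clarified 14,000g, 15 min, 4 °C. Protein (20 µg, BCA) resolved under reducing conditions and blotted on PVDF for Her2, Raf and Akt, with actin as loading control. Detection by HRP secondary antibody and chemiluminescence.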

[2] = Antiproliferative activity against human PC3MM2 cells after 72 hrs by MTS/PMS assay; type: functional, cell-based; conditions: PC3MM2, 72 h
Procedure, shortened: (§2)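 Cells grown in medium with non-essential amino acids, 2 mM L-glutamine, streptomycin, penicillin and 10% FBS at 37 °C, 5% CO2; seeded 2000/well, attached overnight. Test agent added over a concentration range in DMSO (1% final), 72 h exposure. Viable cells counted by MTS/PMS read-out against 1% DMSO wells as 100% proliferation. IC50 taken as mean ± SD of at least two separate experiments, each in triplicate.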

[3] = target: T1, Heat shock protein HSP90 (Homo sapiens); assay: Inhibition of Hsp90 in human MCF7 cells assessed as induction of Akt degradation at 0.5 fold IC50 after 24 hrs by Western blot method; type: cell-based; procedure, shortened: as §1
MCF7 = assay: Antiproliferative activity against human MCF7 cells after 72 hrs by MTS/PMS assay; type: functional, cell-based; conditions: MCF7, 72 h; procedure, shortened: as §2
[4] = target: T1, Heat shock protein HSP90 (Homo sapiens); assay: Inhibition of Hsp90 in human MCF7 cells assessed as induction of Her2 degradation at 5 fold IC50 after 24 hrs by Western blot method; type: cell-based; procedure, shortened: as §1
[5] = target: T1, Heat shock protein HSP90 (Homo sapiens); assay: Inhibition of Hsp90 in human MCF7 cells assessed as induction of Raf degradation at 0.5 fold IC50 after 24 hrs by Western blot method; type: cell-based; procedure, shortened: as §1
[6] = target: T1, Heat shock protein HSP90 (Homo sapiens); assay: Inhibition of Hsp90 in human MCF7 cells assessed as induction of Raf degradation at 5 fold IC50 after 24 hrs by Western blot method; type: cell-based; procedure, shortened: as §1
[7] = target: T1, Heat shock protein HSP90 (Homo sapiens); assay: Inhibition of Hsp90 in human MCF7 cells assessed as induction of Akt degradation at 5 fold IC50 after 24 hrs by Western blot method; type: cell-based; procedure, shortened: as §1
A549 = assay: Antiproliferative activity against human A549 cells after 72 hrs by MTS/PMS assay; type: functional, cell-based; conditions: A549, 72 h; procedure, shortened: as §2
SK-BR-3 = assay: Antiproliferative activity against human SKBR3 cells after 72 hrs by MTS/PMS assay; type: functional, cell-based; conditions: SK-BR-3, 72 h; procedure, shortened: as §2
HT-29 = assay: Antiproliferative activity against human HT-29 cells after 72 hrs by MTS/PMS assay; type: functional, cell-based; conditions: HT-29, 72 h; procedure, shortened: as §2

Structure (SMILES)	inhibition [1]	IC50 [2] [nM]	inhibition [3]	IC50 (MCF7) [nM]	inhibition [4]	inhibition [5]	inhibition [6]	inhibition [7]	IC50 (A549) [nM]	IC50 (SK-BR-3) [nM]	IC50 (HT-29) [nM]
COc1ccc(C(=O)Nc2cc3ccc(O[C@@H]4OC(C)(C)[C@H](OC)[C@@H](O)[C@H]4O)c(C)c3oc2=O)cc1-c1cc(C(=O)Nc2cc3ccc(O[C@@H]4OC(C)(C)[C@H](OC)[C@@H](O)[C@H]4O)c(C)c3oc2=O)ccc1OC	Active	36700	Active	760	Active	Active	Active	Active	35400	1160	36500
COc1ccc(C(=O)Nc2cc3ccc(O[C@@H]4OC(C)(C)[C@H](OC)[C@@H](O)[C@H]4O)c(OC)c3oc2=O)cc1-c1cc(C(=O)Nc2cc3ccc(O[C@@H]4OC(C)(C)[C@H](OC)[C@@H](O)[C@H]4O)c(OC)c3oc2=O)ccc1OC	Active	270	Active	880	Active	Active	Active	Active	210	910	270
Cc1c(OC2CCN(C)CC2)ccc2cc(NC(=O)CCC/C=C/CCCC(=O)Nc3cc4ccc(OC5CCN(C)CC5)c(C)c4oc3=O)c(=O)oc12	inactive	440	Active	630	inactive	Active	Active	Active	220	890	240
Cc1c(OCCCN(C)C)ccc2cc(NC(=O)C/C=C/CC(=O)Nc3cc4ccc(OCCCN(C)C)c(C)c4oc3=O)c(=O)oc12	inactive	15200	inactive	840	inactive	inactive	inactive	inactive	19400	460	12200
Cc1c(OC2CCN(C)CC2)ccc2cc(NC(=O)CC/C=C/CCC(=O)Nc3cc4ccc(OC5CCN(C)CC5)c(C)c4oc3=O)c(=O)oc12	Active	4190	Active	270	Active	Active	Active	Active	5540	150	50
